Experimental data published in ChEMBL document CHEMBL1153600, “Synthesis of novel trans-stilbene derivatives and evaluation of their potent antioxidant and neuroprotective effects” (Eur J Med Chem, 2009).
The source made the active and inactive calls. No cut-off for these calls is given here.

How the values were obtained:
[1] = test system: Radical scavenging activity; test: Antioxidant activity assessed as DPPH radical scavenging activity; type: functional
Summary of the method: (§1)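 DPPH radical bleaching, tested at 10, 50, 100 and 200 µM (printed as mM) following a published method, with resveratrol as reference.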

[2] = test system: Radical scavenging activity; test: Antioxidant activity assessed as DPPH radical scavenging activity at 200 uM; type: functional; summary of the method: as §1
[3] = test system: Radical scavenging activity; test: Antioxidant activity assessed as DPPH radical scavenging activity at 50 uM; type: functional; summary of the method: as §1
[4] = test system: Radical scavenging activity; test: Antioxidant activity assessed as DPPH radical scavenging activity at 10 uM; type: functional; summary of the method: as §1
[5] = test system: Radical scavenging activity; test: Antioxidant activity assessed as DPPH radical scavenging activity at 100 uM; type: functional; summary of the method: as §1
[6] = Neuroprotective activity in ICR mouse cortical neuron cells assessed as prevention of excitotoxic neuronal death after 24 hrs by LDH assay; type: functional; conditions: Cortical neurone, read-out: ED50 (the source's name)
Summary of the method: (§2)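 Primary cortical cultures from ICR mouse embryos at gestational day 15, plated on poly-D-lysine/laminin at 4.8 × 10⁵ cells/well in MEM with 5% FCS and mouse serum. Compound at 1–50 µM was co-applied with glutamate 50 µM for 24 h at 37 °C. LDH released into the medium was followed by NADH consumption with pyruvate, read at 340 nm. Mean ± SD of three observations.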

Cortical neurone [7] = test: Neuroprotective activity in ICR mouse cortical neuron cells assessed as prevention of glutamate-induced neurotoxicity at 10 to 50 uM after 24 hrs by LDH assay; type: functional; summary of the method: as §2
BV-2 [8] = test: Antiinflammatory activity against mouse BV2 microglia cells assessed as inhibition of LPS-induced NO production after 24 hrs; type: functional; conditions: BV-2, 24 h, read-out: ED50 (the source's name)
Summary of the method: (§3)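 BV-2 murine microglia kept in DMEM with 10% FBS and penicillin/streptomycin (37 °C, 5% CO2). Cells were plated at 1 × 10⁵ cells/mL and stimulated with LPS 100 ng/mL, alone or with compound at 1, 10 or 50 µM, for 24 h at 37 °C. Nitrite in the medium was read by Griess reagent at 540 nm. Mean ± SD of three observations.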

BV-2 [9] = test: Antiinflammatory activity against mouse BV2 microglia cells assessed as inhibition of LPS-induced NO production at 10 to 50 uM after 24 hrs; type: functional, cell-based; summary of the method: as §3
Cortical neurone [10] = test: Neuroprotective activity in ICR mouse cortical neuron cells assessed as prevention of glutamate-induced neurotoxicity at 1 uM after 24 hrs by LDH assay; type: functional; summary of the method: as §2
BV-2 [11] = test: Antiinflammatory activity against mouse BV2 microglia cells assessed as inhibition of LPS-induced NO production at 1 uM after 24 hrs; type: functional, cell-based; summary of the method: as §3

Row | IC50 [1] [µM] | EC50 (BV-2 [8]) [µM] | SMILES | Activity [2] [%] | Activity [3] [%] | Activity [4] [%] | Activity [5] [%] | EC50 [6] [µM] | Activity (Cortical neurone [7]) | Activity (BV-2 [9]) | Activity (Cortical neurone [10]) | Activity (BV-2 [11])
1 | > 200 |  | COC(=O)/C=C/c1ccc(/C=C/c2ccc(O)c(O)c2)cc1 | 5.29 | 5.31 | 5.91 | 5.73 |  |  |  |  | 
2 | 98.1 | 1.95 | C=CCNC(=O)c1ccc(/C=C/c2ccc(O)c(O)c2)cc1 | 74.1 | 29 | 15 | 41.7 | 29.6 | Active | Active |  | 
3 | 69 | 0.82 | O=C(NCc1ccco1)c1ccc(/C=C/c2ccc(O)c(O)c2)cc1 | 79.2 | 35.1 | 21.9 | 48 | 58.3 | Active | Active |  | 
4 | > 200 | 1.51 | O=C/C=C/c1ccc(/C=C/c2ccc(O)c(O)c2)cc1 | 54.4 | 21.2 | 13.2 | 28.8 | 42.3 | Active |  | Active | Active
5 | > 200 |  | CC1CCN(C(=O)c2ccc(/C=C/c3ccc(O)c(O)c3)cc2)CC1 | 48.6 | 21.3 | 15.1 | 31.5 |  |  |  |  | 
6 | > 200 |  | OC/C=C/c1ccc(/C=C/c2ccc(O)c(O)c2)cc1 | 17.3 | 8.64 | 6.82 | 11.5 |  |  |  |  | 
7 | > 200 |  | O=C(c1ccc(/C=C/c2ccc(O)c(O)c2)cc1)N1CCOCC1 | 29.4 | 10.2 | 5.7 | 19.1 |  |  |  |  | 
8 | > 200 |  | COC(=O)c1ccc(/C=C/c2ccc(O)c(O)c2)cc1 | 29.3 | 8.95 | 2.31 | 16.5 |  |  |  |  | 
9 | > 200 |  | O=C(NCC1CCCO1)c1ccc(/C=C/c2ccc(O)c(O)c2)cc1 (configuration not stated) | 31.7 | 18 | 16.7 | 26.5 |  |  |  |  | 

Further lines, the compound ahead of its results:

Row | SMILES | IC50 [1] [µM] | EC50 (BV-2 [8]) [µM] | Activity [2] [%] | Activity [3] [%] | Activity [4] [%] | Activity [5] [%] | EC50 [6] [µM] | Activity (Cortical neurone [7]) | Activity (BV-2 [9]) | Activity (Cortical neurone [10]) | Activity (BV-2 [11])
10 | O=C(NCCCN1CCCC1=O)c1ccc(/C=C/c2ccc(O)c(O)c2)cc1 | > 200 |  | 44 | 22.2 | 12.9 | 28.4 |  |  |  |  | 
11 | O=C(CNC(=O)c1ccccc1)OCc1ccc(/C=C/c2ccc(O)c(O)c2)cc1 | > 200 |  | 46.9 | 28.1 | 21.2 | 33.2 |  |  |  | Active | 
12 | O=C(c1ccccc1)N1CCN(C(=O)c2ccc(/C=C/c3ccc(O)c(O)c3)cc2)CC1 | 185 |  | 59.1 | 24.6 | 17.2 | 36.7 |  |  |  |  | 
13 | CCCCCCCCCCNC(=O)c1ccc(/C=C/c2ccc(O)c(O)c2)cc1 | 47.9 |  | 79.1 | 42 | 18.5 | 75.2 |  |  |  |  | 
14 | O=C(c1ccc(/C=C/c2ccc(O)c(O)c2)cc1)N1CCC(Cc2ccccc2)CC1 | > 200 | 1.12 | 25.8 | 10.1 | 4.75 | 17.4 |  | Active |  |  | Active
15 | Oc1ccc(/C=C/c2cc(O)cc(O)c2)cc1 [RESVERATROL] | > 200 |  | 33.8 | 8.44 | 9.45 | 28.4 |  |  |  |  | 
16 | CCOC(=O)c1cccc(NC(=O)c2ccc(/C=C/c3ccc(O)c(O)c3)cc2)c1 | 127 |  | 62.8 | 29.3 | 21.3 | 44.1 |  |  |  |  | 
17 | O=C(Nc1ccccc1)c1ccc(/C=C/c2ccc(O)c(O)c2)cc1 | > 200 |  | 59.8 | 17.6 | 10.2 | 27.1 |  |  |  |  | 
18 | O=C(NCc1ccccc1F)c1ccc(/C=C/c2ccc(O)c(O)c2)cc1 | 43.6 |  | 88 | 42.2 | 29.8 | 52.3 |  |  |  |  | 
19 | C=CCN1CCN(C(=O)c2ccc(/C=C/c3ccc(O)c(O)c3)cc2)CC1 | 141 |  | 62.4 | 31.2 | 24.8 | 40 |  |  |  |  | 
20 | O=C(NC1CCCCC1)c1ccc(/C=C/c2ccc(O)c(O)c2)cc1 | 128 |  | 68.7 | 22.5 | 17.2 | 40.2 |  |  |  |  | 
